These results are taken from ChEMBL document CHEMBL2069242, “Structure and activity relationship in the (S)-N-chroman-3-ylcarboxamide series of voltage-gated sodium channel blockers” (Bioorg Med Chem Lett, 2012).

In data set [1] the test system is Liver microsomes. Nature of the data set: Intrinsic clearance in human liver microsomes assessed per ug of protein. Format: ADME, Microsome. A general note: Liver microsomes are vesicles of endoplasmic reticulum, rich in cytochrome P450 enzymes.
In data set [2] the target is Voltage-gated inwardly rectifying potassium channel KCNH2 (Homo sapiens, UniProt Q12809). Nature of the data set: Inhibition of human ERG expressed in CHO cells by IonWorks HT assay. The format is cell-based.
Data set [3] deals with Liver microsomes. Briefly: Intrinsic clearance in rat liver microsomes assessed per ug of protein. Format: ADME, Microsome.
Data set [4] addresses Sodium channel protein type 5 subunit alpha (Homo sapiens, UniProt Q14524). Briefly: Inhibition of human NaV1.5 expressed in CHO cells by IonWorks assay. Format: cell-based.
Data set [5] can be described thus: Solubility of the compound. Format: physicochemical.
In data set [6] the target is Serotonin (5-HT) receptor (Homo sapiens) (UniProt P30939+P41595+Q13639+P28222+P46098+P08908+P28221+P28223+P28335+P28566+P34969+P50406+P47898+A5X5Y0+O95264+Q70Z44+Q8WXA8). Nature of the data set: Activity at 5HT receptor. The format is protein assay.
The target of data set [7] is Sodium channel protein type 9 subunit alpha (Homo sapiens, UniProt Q15858). Briefly: Inhibition of human NaV1.7 expressed in HEK293 cells by whole-cell voltage clamp assay. Format: cell-based. The gist of the method: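 Human NaV1.7 α-subunit stably expressed in HEK293 cells. Currents were recorded by perforated whole-cell automated planar patch clamp (IonWorks Quattro) in D-PBS external solution with 5.5 mM glucose. Cells were held at −65 mV, and a train of eight 30 ms steps to −20 mV at 3 Hz was applied. Half-log serial dilutions were made in DMSO, giving 0.3% DMSO in the recording solution.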
Sequence of Sodium channel protein type 9 subunit alpha (Q15858 whole entry): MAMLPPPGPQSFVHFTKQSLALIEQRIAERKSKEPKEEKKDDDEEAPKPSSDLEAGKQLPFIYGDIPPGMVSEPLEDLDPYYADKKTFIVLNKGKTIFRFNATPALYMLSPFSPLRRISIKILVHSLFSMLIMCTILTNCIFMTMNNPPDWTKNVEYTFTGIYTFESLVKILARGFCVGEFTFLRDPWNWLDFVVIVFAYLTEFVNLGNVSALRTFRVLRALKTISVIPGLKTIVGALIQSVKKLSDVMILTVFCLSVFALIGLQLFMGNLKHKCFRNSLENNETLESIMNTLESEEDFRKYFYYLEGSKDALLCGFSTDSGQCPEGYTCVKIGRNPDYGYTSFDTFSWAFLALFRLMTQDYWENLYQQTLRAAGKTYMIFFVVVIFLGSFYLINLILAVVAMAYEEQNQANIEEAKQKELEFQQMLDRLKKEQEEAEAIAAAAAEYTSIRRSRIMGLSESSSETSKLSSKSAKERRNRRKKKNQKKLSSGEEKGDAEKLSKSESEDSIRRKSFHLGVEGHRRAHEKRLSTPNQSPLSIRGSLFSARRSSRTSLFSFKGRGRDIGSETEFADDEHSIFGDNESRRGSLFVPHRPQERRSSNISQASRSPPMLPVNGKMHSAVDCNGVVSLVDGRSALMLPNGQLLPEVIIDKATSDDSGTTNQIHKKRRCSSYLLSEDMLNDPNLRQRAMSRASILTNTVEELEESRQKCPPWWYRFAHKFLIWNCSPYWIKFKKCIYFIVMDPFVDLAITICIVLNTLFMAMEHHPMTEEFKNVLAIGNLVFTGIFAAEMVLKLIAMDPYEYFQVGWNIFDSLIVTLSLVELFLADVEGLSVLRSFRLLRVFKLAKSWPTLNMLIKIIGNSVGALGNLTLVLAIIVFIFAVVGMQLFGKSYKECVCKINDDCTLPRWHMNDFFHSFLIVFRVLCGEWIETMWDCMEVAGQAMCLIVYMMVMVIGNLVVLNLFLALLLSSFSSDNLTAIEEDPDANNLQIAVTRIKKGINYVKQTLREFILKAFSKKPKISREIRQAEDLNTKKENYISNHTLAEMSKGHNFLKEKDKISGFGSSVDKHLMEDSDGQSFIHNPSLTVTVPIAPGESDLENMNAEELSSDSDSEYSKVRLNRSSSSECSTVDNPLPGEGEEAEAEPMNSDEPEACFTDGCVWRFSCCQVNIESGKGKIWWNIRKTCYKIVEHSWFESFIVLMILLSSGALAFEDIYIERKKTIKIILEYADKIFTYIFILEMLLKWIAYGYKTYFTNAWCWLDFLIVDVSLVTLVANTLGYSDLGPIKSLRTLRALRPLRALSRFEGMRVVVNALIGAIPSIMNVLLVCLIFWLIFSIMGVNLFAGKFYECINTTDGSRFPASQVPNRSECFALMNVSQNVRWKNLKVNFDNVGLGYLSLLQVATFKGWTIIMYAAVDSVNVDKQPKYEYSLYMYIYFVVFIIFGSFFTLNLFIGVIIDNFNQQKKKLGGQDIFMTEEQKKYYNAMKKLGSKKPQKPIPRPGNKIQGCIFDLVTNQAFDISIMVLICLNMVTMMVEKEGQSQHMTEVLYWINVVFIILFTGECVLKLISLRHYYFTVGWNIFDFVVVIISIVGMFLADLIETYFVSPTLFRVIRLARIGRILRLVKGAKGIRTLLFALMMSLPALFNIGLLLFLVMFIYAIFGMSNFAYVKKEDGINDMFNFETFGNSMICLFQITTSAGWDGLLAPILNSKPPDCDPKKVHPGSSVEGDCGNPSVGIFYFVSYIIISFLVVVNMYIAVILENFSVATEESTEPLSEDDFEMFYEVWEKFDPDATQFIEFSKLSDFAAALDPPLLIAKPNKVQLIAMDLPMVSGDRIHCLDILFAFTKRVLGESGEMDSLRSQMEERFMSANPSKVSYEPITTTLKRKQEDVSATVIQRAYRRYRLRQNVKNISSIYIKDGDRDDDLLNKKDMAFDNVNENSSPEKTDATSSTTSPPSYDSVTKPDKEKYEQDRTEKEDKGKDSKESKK

The test system of data set [8] is Rattus norvegicus. Briefly: Dose normalized AUC in Sprague-Dawley rat at 3 umol/kg, iv. The format is ADME, organism-based. The note with it: in vivo. The essentials:
(§1)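 Rat pharmacokinetics used fasted male Sprague–Dawley rats, three animals per administration route per compound. The intravenous dose was 3 µmol/kg, with a separate oral arm.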

Data set [9] concerns Plasma. Briefly: Plasma concentration in formalin-challenged Sprague-Dawley rat at 49 umol/kg, po administered 3 hrs prior to formalin-challenge measured up to 5 mins post formalin challenge. The format is ADME, organism-based. Particulars: in vivo. The essentials:
(§2)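 Sprague–Dawley rats (n = 9/group) were dosed by oral gavage 3 h before formalin, at 0, 19, 49 and 99 µmol/kg, as a nanosuspension in 1% PVP K30/0.2% SDS. Formalin was 100 µL of 2.0% injected s.c. into the dorsal left hind paw. Paw-licking time was scored over 35 min: phase 1 at 0–5 min, phase 2 at 15–35 min. Results were given as % of vehicle, with total plasma concentration as mean SD. Statistics were one-way ANOVA, then unpaired one-tailed t-test.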

Data set [10] relates to Rattus norvegicus. Nature of the data set: Antinociceptive activity in formalin-challenged Sprague-Dawley rat assessed as latency in paw licking during phase 1 at 49 umol/kg, po administered 3 hrs prior to formalin-challenge measured up to 5 mins post formalin challenge relative to control. The format is functional. The essentials: as §2
Data set [11] has as its target T1, Cannabinoid receptor 1 (Homo sapiens, UniProt P21554). Briefly: Displacement of [3H]SR141716A from CB1 receptor at 10 uM.
For data set [12], the system named is Rattus norvegicus. Nature of the data set: Antinociceptive activity in formalin-challenged Sprague-Dawley rat assessed as latency in paw licking during phase 2 at […], po administered 3 hrs prior to formalin-challenge measured up to 15 to 35 mins post formalin challenge. Format: functional, organism-based. The gist of the method: as §2
Data set [13] is described as follows: Cmax in Sprague-Dawley rat at 10 umol/kg, po. Format: ADME, organism-based. Set-up: dose 10 umol/kg, route oral. The note with it: in vivo. The essentials:
as §1

The nature of data set [14]: Half life in Sprague-Dawley rat at 3 umol/kg, iv. Particulars: in vivo. Format: ADME, organism-based. The gist of the method:
as §1

Data set [15] in a line: Oral bioavailability in Sprague-Dawley rat at 10 umol/kg. Format: ADME, organism-based. Particulars: in vivo. The essentials:
as §1

Data set [16] can be described thus: Displacement of [3H]nitrobenzylthioinosine from adenosine transporter. Set-up: species or system Homo sapiens. A general note: Loss of bound radioactivity is the signal in a displacement assay; it reports binding, not function.
Data set [17] has as its target T2, 5-hydroxytryptamine receptor 1A (Homo sapiens) (UniProt P08908).
T2 sequence (whole entry): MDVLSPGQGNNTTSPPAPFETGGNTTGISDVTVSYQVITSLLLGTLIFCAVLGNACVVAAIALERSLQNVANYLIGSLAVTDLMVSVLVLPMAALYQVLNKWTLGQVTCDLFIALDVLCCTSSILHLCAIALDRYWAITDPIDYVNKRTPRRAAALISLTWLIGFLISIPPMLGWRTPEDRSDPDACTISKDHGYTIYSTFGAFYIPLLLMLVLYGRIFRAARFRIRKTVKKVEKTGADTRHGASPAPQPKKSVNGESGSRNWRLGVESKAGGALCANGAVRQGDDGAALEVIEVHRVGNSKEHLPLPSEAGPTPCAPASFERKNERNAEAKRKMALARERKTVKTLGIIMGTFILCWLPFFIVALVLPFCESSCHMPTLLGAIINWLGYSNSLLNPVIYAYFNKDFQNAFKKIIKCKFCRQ
Briefly: Activity at 5HT1A receptor.

The target of data set [18] is T1, Cannabinoid receptor 1. Briefly: Agonist activity at CB1 receptor by [35gammaS]GTP incorporation assay. The format is functional.
The target in data set [19] is T3, C-C chemokine receptor type 1 (Homo sapiens) (UniProt P32246).
T3 sequence (whole entry): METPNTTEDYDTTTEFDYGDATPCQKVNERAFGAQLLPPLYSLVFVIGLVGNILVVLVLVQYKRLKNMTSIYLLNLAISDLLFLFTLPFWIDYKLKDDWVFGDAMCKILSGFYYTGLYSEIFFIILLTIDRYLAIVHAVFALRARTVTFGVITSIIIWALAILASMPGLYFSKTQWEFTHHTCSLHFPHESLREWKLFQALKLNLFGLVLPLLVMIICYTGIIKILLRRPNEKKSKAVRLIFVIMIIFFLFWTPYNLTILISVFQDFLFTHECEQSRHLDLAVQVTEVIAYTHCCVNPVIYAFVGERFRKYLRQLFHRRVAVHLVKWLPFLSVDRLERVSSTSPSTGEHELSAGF
Briefly: Increase in [125I]MIP-1alpha binding to CCR1 at 10 uM.

The species named for data set [20] is Homo sapiens. Briefly: Displacement of [3H]nitrobenzylthioinosine from adenosine transporter at 10 uM.
The test system of data set [21] is Rattus norvegicus. Briefly: Dose normalized AUC in Sprague-Dawley rat at 10 umol/kg, po. The note with it: in vivo. Format: ADME, organism-based. The gist of the method:
as §1

Data set [22] is described as follows: Tmax in Sprague-Dawley rat at 10 umol/kg, po. Particulars: in vivo. The format is ADME, organism-based. The gist of the method:
as §1

Data set [23] in a line: Clearance in Sprague-Dawley rat at 3 umol/kg, iv. The format is ADME, organism-based. The note with it: in vivo. The essentials:
as §1

Data set [24] in a line: Volume of distribution at steady state in Sprague-Dawley rat at 3 umol/kg, iv. The format is ADME, organism-based. Particulars: in vivo, read-out: Vdss. The gist of the method: as §1
The target in data set [25] is 5-hydroxytryptamine receptor 1B (Homo sapiens) (UniProt P28222). Nature of the data set: Activity at 5HT1B receptor.
Data set [26] can be described thus: Half life in Sprague-Dawley rat at 10 umol/kg, po. The format is ADME, organism-based. Particulars: in vivo. The essentials: as §1
For data set [27], the target named is T1, Cannabinoid receptor 1. Nature of the data set: Displacement of [3H]SR141716A from CB1 receptor.
Data set [28] relates to Rattus norvegicus. Briefly: Antinociceptive activity in po dosed formalin-challenged Sprague-Dawley rat assessed as latency in paw licking during phase 1 administered 3 hrs prior to formalin-challenge measured up to 5 mins post formalin challenge. Format: functional, organism-based. The gist of the method:
as §2

Data set [29] deals with T4, Growth hormone secretagogue receptor type 1 (Homo sapiens, UniProt Q92847). Briefly: Displacement of [125I]ghrelin from GHS receptor.
In data set [30] the target is T5, Sodium-dependent dopamine transporter (Homo sapiens, UniProt Q01959). Briefly: Displacement of [125I]RTI-55 from DAT at 10 uM.
T5 sequence (Q01959 whole entry): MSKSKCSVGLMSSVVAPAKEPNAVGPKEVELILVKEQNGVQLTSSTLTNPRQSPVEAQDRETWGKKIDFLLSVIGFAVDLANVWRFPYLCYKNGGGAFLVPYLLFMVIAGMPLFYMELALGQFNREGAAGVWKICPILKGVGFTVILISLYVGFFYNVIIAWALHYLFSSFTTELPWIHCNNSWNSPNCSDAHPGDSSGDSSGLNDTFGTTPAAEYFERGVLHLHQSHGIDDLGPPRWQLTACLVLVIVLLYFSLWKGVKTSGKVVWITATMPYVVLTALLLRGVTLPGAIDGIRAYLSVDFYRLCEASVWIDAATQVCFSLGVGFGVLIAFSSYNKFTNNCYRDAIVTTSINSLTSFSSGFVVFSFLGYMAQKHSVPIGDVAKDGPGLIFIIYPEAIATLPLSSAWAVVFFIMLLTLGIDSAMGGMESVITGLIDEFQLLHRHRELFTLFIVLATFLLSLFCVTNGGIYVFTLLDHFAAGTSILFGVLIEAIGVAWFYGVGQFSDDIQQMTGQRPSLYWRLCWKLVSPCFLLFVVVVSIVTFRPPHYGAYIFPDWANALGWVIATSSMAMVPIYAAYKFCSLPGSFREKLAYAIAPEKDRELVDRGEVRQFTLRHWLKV
Data set [31] deals with T5, Sodium-dependent dopamine transporter. Nature of the data set: Displacement of [125I]RTI-55 from DAT.
For data set [32], the target named is T6, Alpha-2B adrenergic receptor (Homo sapiens) (UniProt P18089).
T6 sequence (whole entry): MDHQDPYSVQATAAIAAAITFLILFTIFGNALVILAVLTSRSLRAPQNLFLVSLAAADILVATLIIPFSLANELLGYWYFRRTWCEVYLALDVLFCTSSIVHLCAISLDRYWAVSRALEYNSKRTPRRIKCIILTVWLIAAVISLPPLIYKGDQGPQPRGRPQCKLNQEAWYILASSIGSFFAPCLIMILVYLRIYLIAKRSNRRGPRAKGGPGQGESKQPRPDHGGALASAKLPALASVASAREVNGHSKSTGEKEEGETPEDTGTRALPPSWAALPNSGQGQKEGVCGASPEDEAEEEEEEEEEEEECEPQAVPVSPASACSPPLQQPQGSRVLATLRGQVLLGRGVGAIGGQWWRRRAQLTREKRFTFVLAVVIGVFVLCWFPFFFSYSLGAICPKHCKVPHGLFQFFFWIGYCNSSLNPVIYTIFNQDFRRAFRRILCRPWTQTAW
Nature of the data set: Displacement of [3H]rauwolscine from adrenergic alpha2B receptor at 10 uM.

The target of data set [33] is T4, Growth hormone secretagogue receptor type 1. Nature of the data set: Displacement of [125I]ghrelin from GHS receptor at 10 uM.

Values after ≈ are worked out from the molar mass of the structure shown. Active and inactive are the calls of the source. The calls are words filed in the database; no cut-off is given here.

T1 sequence (P21554 whole entry): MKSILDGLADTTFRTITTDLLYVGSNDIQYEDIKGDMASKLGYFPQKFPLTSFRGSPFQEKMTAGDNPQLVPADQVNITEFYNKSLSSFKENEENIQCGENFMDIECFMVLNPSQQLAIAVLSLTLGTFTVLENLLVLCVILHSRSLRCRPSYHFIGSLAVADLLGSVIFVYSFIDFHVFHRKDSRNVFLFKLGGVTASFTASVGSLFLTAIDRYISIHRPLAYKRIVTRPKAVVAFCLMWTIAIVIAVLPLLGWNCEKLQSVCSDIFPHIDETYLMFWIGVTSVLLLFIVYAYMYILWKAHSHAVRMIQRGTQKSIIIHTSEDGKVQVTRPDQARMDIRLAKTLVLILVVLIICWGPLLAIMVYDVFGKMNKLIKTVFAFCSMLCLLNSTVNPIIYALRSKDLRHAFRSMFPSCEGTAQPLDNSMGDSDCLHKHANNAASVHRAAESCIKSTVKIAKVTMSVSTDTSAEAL
Sequence of Sodium channel protein type 5 subunit alpha (Q14524 whole entry): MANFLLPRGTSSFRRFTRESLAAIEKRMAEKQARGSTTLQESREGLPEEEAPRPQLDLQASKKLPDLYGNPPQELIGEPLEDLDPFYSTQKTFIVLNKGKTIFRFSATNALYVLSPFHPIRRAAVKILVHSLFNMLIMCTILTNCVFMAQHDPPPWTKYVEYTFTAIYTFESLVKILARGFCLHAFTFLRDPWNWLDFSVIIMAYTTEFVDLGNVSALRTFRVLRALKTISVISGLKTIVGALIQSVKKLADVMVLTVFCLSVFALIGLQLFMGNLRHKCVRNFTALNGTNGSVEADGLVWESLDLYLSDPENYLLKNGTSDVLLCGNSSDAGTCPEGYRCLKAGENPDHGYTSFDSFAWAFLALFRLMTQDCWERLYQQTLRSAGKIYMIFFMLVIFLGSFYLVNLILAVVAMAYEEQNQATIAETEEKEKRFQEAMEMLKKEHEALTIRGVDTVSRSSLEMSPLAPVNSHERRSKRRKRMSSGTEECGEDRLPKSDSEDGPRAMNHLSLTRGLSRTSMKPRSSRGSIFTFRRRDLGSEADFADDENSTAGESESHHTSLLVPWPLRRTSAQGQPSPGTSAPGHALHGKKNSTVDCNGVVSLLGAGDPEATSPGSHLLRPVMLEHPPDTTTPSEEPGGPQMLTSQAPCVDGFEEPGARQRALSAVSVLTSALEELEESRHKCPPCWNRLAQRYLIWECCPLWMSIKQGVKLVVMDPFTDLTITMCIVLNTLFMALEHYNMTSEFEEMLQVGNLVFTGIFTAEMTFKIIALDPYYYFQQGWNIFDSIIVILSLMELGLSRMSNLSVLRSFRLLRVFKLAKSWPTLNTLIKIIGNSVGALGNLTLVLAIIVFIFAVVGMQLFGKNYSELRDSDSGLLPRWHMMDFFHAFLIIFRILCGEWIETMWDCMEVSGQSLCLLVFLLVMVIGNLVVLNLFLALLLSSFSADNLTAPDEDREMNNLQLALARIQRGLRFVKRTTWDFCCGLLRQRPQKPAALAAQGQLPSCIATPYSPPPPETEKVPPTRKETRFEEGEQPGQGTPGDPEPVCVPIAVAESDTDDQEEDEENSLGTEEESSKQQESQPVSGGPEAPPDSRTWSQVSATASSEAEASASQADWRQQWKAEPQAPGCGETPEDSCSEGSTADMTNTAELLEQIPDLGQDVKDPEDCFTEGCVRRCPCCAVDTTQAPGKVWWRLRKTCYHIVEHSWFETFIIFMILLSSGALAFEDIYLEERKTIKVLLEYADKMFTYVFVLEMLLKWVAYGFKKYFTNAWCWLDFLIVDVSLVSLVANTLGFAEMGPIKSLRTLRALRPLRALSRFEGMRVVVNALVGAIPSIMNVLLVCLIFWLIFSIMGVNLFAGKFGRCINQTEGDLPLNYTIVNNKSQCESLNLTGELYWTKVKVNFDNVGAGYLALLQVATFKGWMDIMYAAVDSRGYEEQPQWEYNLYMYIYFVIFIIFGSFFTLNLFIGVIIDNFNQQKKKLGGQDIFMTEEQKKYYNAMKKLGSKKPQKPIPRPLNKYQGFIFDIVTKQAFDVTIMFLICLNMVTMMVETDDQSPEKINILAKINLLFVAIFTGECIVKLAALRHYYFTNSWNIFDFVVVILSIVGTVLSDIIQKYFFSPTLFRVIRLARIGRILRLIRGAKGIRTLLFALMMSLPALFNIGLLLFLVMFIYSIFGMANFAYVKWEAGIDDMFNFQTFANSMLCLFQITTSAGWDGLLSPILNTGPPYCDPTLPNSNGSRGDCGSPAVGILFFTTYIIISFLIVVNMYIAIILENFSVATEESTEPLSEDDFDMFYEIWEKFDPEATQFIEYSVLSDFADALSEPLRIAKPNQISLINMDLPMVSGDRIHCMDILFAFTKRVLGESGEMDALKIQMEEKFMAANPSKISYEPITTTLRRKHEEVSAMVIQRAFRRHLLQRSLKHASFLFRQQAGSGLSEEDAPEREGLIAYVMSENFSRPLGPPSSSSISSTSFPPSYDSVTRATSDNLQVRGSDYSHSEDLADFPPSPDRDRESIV

Regarding `Cc1nn(-c2ccccc2)nc1C(=O)N[C@@H]1COc2cccc(N3CCN(C)CC3)c2C1`, the CLint was found to be 14 µL/min/mg in [1] and 4 µL/min/mg in data set [3]. Also, the IC50 (in general, the concentration that gives 50% inhibition) was 7.94 µM in [2], 5.01 µM in [4] and 0.316 µM in data set [7]. In addition, in data set [5], the concentration in solution (solubility) came to 211 µM (≈ 91.3 µg/mL). Moreover, the outcome in data set [6] was Active.

Turning to `COc1cnc(-c2cccc3c2C[C@H](NC(=O)c2ccc(COCC(F)(F)F)nc2)CO3)cn1`, the AUC/dose in data set [8] is 0.6 kg·h/L; in [21], 0.3 kg·h/L. The molecule further showed a concentration in data set [9] of 5000 nM. The results for the Activity in [10], in [19] and in [28] were 66%, 127% and “Dose-dependent effect”, respectively. Also, the inhibition (as a rule, the drop in the measured response relative to a control, in per cent) in data set [11] was determined as 55%; in data set [20] it was 66%. The outcome in data set [12], in [17], in data set [18] and in [25] was inactive. Further, the CLint in [1] and in data set [3] was under 10 µL/min/mg throughout. In addition, the highest level in data set [13] (Cmax) was 300 nM. In addition, the IC50 was 12.6 µM in data set [2]; 1.8 µM in data set [16]; 12.6 µM in data set [4]; 0.0794 µM in data set [7]; 5 µM in data set [27]. The half-life (as a rule, the time in which the quantity being followed falls by half) in [14] is 2.2 h; in data set [26] it was 4.8 h. For the same molecule, in data set [15], the bioavailability (usually dose-corrected exposure relative to a reference, in per cent) turned out to be 44%. In addition, in data set [22], the Tmax (as a rule, the time at which the peak concentration occurs) was determined as 2.5 h. The clearance (in general, the rate of elimination divided by the concentration) in [23] was 25 mL/min/kg. Besides, the Vd in [24] came to 4.2 L/kg. In addition, in data set [5], the solubility – broadly, how much of the substance goes into solution per volume – amounted to 34 µM (≈ 16.1 µg/mL).

With `O=C(N[C@@H]1COc2cccc(-c3ccc(CO)nc3)c2C1)c1ccc(OCC(F)(F)F)nc1`, the AUC/dose turned out to be 0.4 kg·h/L in data set [8] and 0.27 kg·h/L in data set [21]. Besides, the figures for the CLint in data set [1] and in data set [3] were 10 µL/min/mg and under 10 µL/min/mg, respectively. The Cmax (in general, the maximum level reached in the sampled fluid or tissue) in data set [13] is 380 nM. Moreover, the IC50 in data set [2] is 10 µM; in data set [29], 0.2 µM; in data set [4] it was 6.31 µM; in [31], 2 µM; in data set [7], 0.158 µM. Moreover, the half-life was 3.8 h in data set [14] and 3.5 h in data set [26]. For the same molecule, in data set [15], the bioavailability was 66.3%. Besides, the outcome in [17], in data set [25] and in data set [6] was inactive. Also, the inhibition in data set [30] was 80%; in data set [32] it was 55%; in data set [33], 98%. In data set [22], the Tmax was 1.5 h. Besides, in [23], the clearance was 42.2 mL/min/kg. Moreover, the Vd in [24] came out at 11 L/kg. Further, the concentration in solution in data set [5] (solubility) was 58 µM (≈ 26.6 µg/mL).
